Experimental data published in ChEMBL document CHEMBL2331506, “Design, synthesis, antiviral and cytostatic evaluation of novel isoxazolidine nucleotide analogues with a carbamoyl linker” (Bioorg Med Chem, 2013).
Active and inactive are the calls of the source. How the calls were made is not given here.

Experiments:
[1] = test system: HeLa; assay: Cytostatic activity against human HeLa cells assessed as inhibition of cell proliferation after 72 hrs by Coulter counter analysis; format: functional, cell-based
Method in brief: (§1)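 Each well received (5–7.5) × 10^4 tumor cells plus compound. L1210 cells grew 48 h and CEM and HeLa cells grew 72 h, at 37 °C in humidified CO2. Cells were then counted electronically, and IC50 was taken as the concentration inhibiting proliferation by 50%.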

[2] = test system: CCRF-CEM; assay: Cytostatic activity against human CEM cells assessed as inhibition of cell proliferation after 72 hrs by Coulter counter analysis; format: functional, cell-based; method in brief: as §1
[3] = test system: L1210; assay: Cytostatic activity against mouse L1210 cells assessed as inhibition of cell proliferation after 48 hrs by Coulter counter analysis; format: functional, cell-based; conditions: L1210, 48 h; method in brief: as §1
[4] = test system: MDCK; assay: Cytotoxicity against dog MDCK cells assessed as alteration of cell morphology up to 100 uM by microscopic analysis; format: cell-based, Canis lupus familiaris
Method in brief: (§2)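 Uninfected host-cell cultures were exposed to compound and examined by microscopy. Cytotoxicity was expressed as the minimum cytotoxic concentration (MCC) causing a microscopically detectable alteration of normal cell morphology.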

[5] = Cytotoxicity against cat CRFK cells assessed as alteration of cell morphology up to 100 uM by microscopic analysis; format: cell-based, Felis catus; method in brief: as §2
[6] = test system: Vero; assay: Cytotoxicity against african green monkey Vero cells assessed as alteration of cell morphology up to 100 uM by microscopic analysis; format: cell-based; conditions: chlorocebus sabaeus; method in brief: as §2
[7] = test system: HeLa; assay: Cytotoxicity against human HeLa cells assessed as alteration of cell morphology up to 100 uM by microscopic analysis; format: cell-based; method in brief: as §2
[8] = test system: HEL; assay: Cytotoxicity against human HEL cells assessed as alteration of cell morphology up to 100 uM by microscopic analysis; format: cell-based; method in brief: as §2
[9] = test system: Human immunodeficiency virus 2; assay: Antiviral activity against Human immunodeficiency virus 2 ROD infected in human CEM cells assessed as reduction of virus-induced giant cell formation at 250 uM after 4 to 5 days; format: functional, organism-based; conditions: CCRF-CEM
Method in brief: (§3)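 CEM cells at 3 × 10^5 cells/mL were infected with HIV at 100 CCID50 per mL in the presence of compound dilutions. They were held 4–5 days at 37 °C in humidified CO2. Syncytium (giant cell) formation was scored microscopically, and EC50 was taken as the concentration inhibiting giant cell formation by 50%.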

[10] = test system: Human immunodeficiency virus 1; assay: Antiviral activity against Human immunodeficiency virus 1 3B infected in human CEM cells assessed as reduction of virus-induced giant cell formation at 250 uM after 4 to 5 days; format: functional, organism-based; conditions: CCRF-CEM; method in brief: as §3
[11] = test system: Feline coronavirus; assay: Antiviral activity against Feline coronavirus infected in cat CRFK cells assessed as reduction of virus-induced cytopathogenicity at 250 uM; format: functional, organism-based
[12] = test system: Felid alphaherpesvirus 1; assay: Antiviral activity against Feline herpes virus infected in cat CRFK cells assessed as reduction of virus-induced cytopathogenicity at 250 uM; format: functional, organism-based
[13] = test system: Influenza B virus; assay: Antiviral activity against Influenza B virus infected in dog MDCK cells assessed as reduction of virus-induced cytopathogenicity at 250 uM; format: functional, organism-based
Method in brief: (§4)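 Confluent cell monolayers were infected with 100 CCID50 of virus while exposed to varying compound concentrations. Cytopathicity was scored once it was complete in untreated infected controls. EC50 was taken as the concentration that reduced virus-induced cytopathogenicity by 50%.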

[14] = test system: Influenza A virus; assay: Antiviral activity against Influenza A virus H3N2 infected in dog MDCK cells assessed as reduction of virus-induced cytopathogenicity at 250 uM; format: functional, organism-based; method in brief: as §4
[15] = test system: Influenza A virus; assay: Antiviral activity against Influenza A virus H1N1 infected in dog MDCK cells assessed as reduction of virus-induced cytopathogenicity at 250 uM; format: functional, organism-based; method in brief: as §4
[16] = test system: Punta Toro virus; assay: Antiviral activity against Punta Toro virus infected in african green monkey Vero cells assessed as reduction of virus-induced cytopathogenicity at 250 uM; format: functional, organism-based
Method in brief: (§5)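 Confluent monolayers (HEL fibroblasts, Vero, or HeLa cells as listed) were infected with 100 CCID50 of virus in the presence of varying compound concentrations. Virus-induced cytopathicity or plaque formation was scored once cytopathicity was complete in untreated infected controls. EC50 was taken as the concentration reducing cytopathogenicity or plaque formation by 50%.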

[17] = test system: Sindbis virus; assay: Antiviral activity against Sindbis virus infected in african green monkey Vero cells assessed as reduction of virus-induced cytopathogenicity at 250 uM; format: functional, organism-based; method in brief: as §5
[18] = test system: Coxsackievirus B4; assay: Antiviral activity against Coxsackievirus B4 infected in african green monkey Vero cells assessed as reduction of virus-induced cytopathogenicity at 250 uM; format: functional, organism-based; method in brief: as §5
[19] = test system: Mammalian orthoreovirus 1; assay: Antiviral activity against Reovirus 1 infected in african green monkey Vero cells assessed as reduction of virus-induced cytopathogenicity at 250 uM; format: functional, organism-based; method in brief: as §5
[20] = test system: Human respirovirus 3; assay: Antiviral activity against Parainfluenza virus 3 infected in african green monkey Vero cells assessed as reduction of virus-induced cytopathogenicity at 250 uM; format: functional, organism-based; method in brief: as §5
[21] = test system: Respiratory syncytial virus; assay: Antiviral activity against Respiratory syncytial virus long infected in human HeLa cells assessed as reduction of virus-induced cytopathogenicity at 250 uM; format: functional, organism-based; method in brief: as §5
[22] = test system: Vesicular stomatitis virus; assay: Antiviral activity against Vesicular stomatitis virus infected in human HeLa cells assessed as reduction of virus-induced cytopathogenicity at 250 uM; format: functional, organism-based; method in brief: as §4
[23] = test system: Human alphaherpesvirus 1; assay: Antiviral activity against thymidine kinase-deficient, ACV-resistant Herpes simplex virus 1 KOS infected in human HEL cells assessed as reduction of virus-induced cytopathogenicity at 250 uM; format: functional, organism-based; method in brief: as §4
[24] = test system: Vesicular stomatitis virus; assay: Antiviral activity against Vesicular stomatitis virus infected in human HEL cells assessed as reduction of virus-induced cytopathogenicity at 250 uM; format: functional, organism-based; method in brief: as §4
[25] = test system: Human alphaherpesvirus 2; assay: Antiviral activity against Herpes simplex virus 2 G infected in human HEL cells assessed as reduction of virus-induced cytopathogenicity at 250 uM; format: functional, organism-based; conditions: strain G; method in brief: as §5
[26] = test system: Human alphaherpesvirus 1; assay: Antiviral activity against Herpes simplex virus 1 KOS infected in human HEL cells assessed as reduction of virus-induced cytopathogenicity at 250 uM; format: functional, organism-based; method in brief: as §5

Compound: CCOP(=O)(OCC)[C@H]1C[C@H](C(=O)Nc2ccc(Br)cc2)ON1C (mixture of isomers)
- IC50 [1]: ≥ 250 µM
- IC50 [2]: 227 µM
- IC50 [3]: 177 µM
- Activity [4]: Non-toxic
- Activity [5]: Non-toxic
- Activity [6]: Non-toxic
- Activity [7]: Non-toxic
- Activity [8]: Non-toxic
- inhibition [9]: inactive
- inhibition [10]: inactive
- inhibition [11]: inactive
- inhibition [12]: inactive
- inhibition [13]: inactive
- inhibition [14]: inactive
- inhibition [15]: inactive
- inhibition [16]: inactive
- inhibition [17]: inactive
- inhibition [18]: inactive
- inhibition [19]: inactive
- inhibition [20]: inactive
- inhibition [21]: inactive
- inhibition [22]: inactive
- inhibition [23]: inactive
- inhibition [24]: inactive
- inhibition [25]: inactive
- inhibition [26]: inactive

Compound: CCOP(=O)(OCC)[C@@H]1C[C@H](C(=O)Nc2ccc(Cl)cc2)ON1C (mixture of isomers)
- IC50 [1]: > 250 µM
- IC50 [2]: ≥ 250 µM
- IC50 [3]: 170 µM
- Activity [4]: Non-toxic
- Activity [5]: Non-toxic
- Activity [6]: Non-toxic
- Activity [7]: Non-toxic
- Activity [8]: Non-toxic
- inhibition [9]: inactive
- inhibition [10]: inactive
- inhibition [11]: inactive
- inhibition [12]: inactive
- inhibition [13]: inactive
- inhibition [14]: inactive
- inhibition [15]: inactive
- inhibition [16]: inactive
- inhibition [17]: inactive
- inhibition [18]: inactive
- inhibition [19]: inactive
- inhibition [20]: inactive
- inhibition [21]: inactive
- inhibition [22]: inactive
- inhibition [23]: inactive
- inhibition [24]: inactive
- inhibition [25]: inactive
- inhibition [26]: inactive

Compound: CCOP(=O)(OCC)[C@H]1C[C@H](C(=O)Nc2ccccc2[N+](=O)[O-])ON1C (mixture of isomers)
- IC50 [1]: > 250 µM
- IC50 [2]: ≥ 250 µM
- IC50 [3]: 168 µM
- Activity [4]: Non-toxic
- Activity [5]: Non-toxic
- Activity [6]: Non-toxic
- Activity [7]: Non-toxic
- Activity [8]: Non-toxic
- inhibition [9]: inactive
- inhibition [10]: inactive
- inhibition [11]: inactive
- inhibition [12]: inactive
- inhibition [13]: inactive
- inhibition [14]: inactive
- inhibition [15]: inactive
- inhibition [16]: inactive
- inhibition [17]: inactive
- inhibition [18]: inactive
- inhibition [19]: inactive
- inhibition [20]: inactive
- inhibition [21]: inactive
- inhibition [22]: inactive
- inhibition [23]: inactive
- inhibition [24]: inactive
- inhibition [25]: inactive
- inhibition [26]: inactive

Compound: CCOP(=O)(OCC)[C@H]1C[C@H](C(=O)Nc2ccc(C(C)=O)cc2)ON1C (mixture of isomers)
- IC50 [1]: > 250 µM
- IC50 [2]: > 250 µM
- IC50 [3]: > 250 µM
- Activity [4]: Non-toxic
- Activity [5]: Non-toxic
- Activity [6]: Non-toxic
- Activity [7]: Non-toxic
- Activity [8]: Non-toxic
- inhibition [9]: inactive
- inhibition [10]: inactive
- inhibition [11]: inactive
- inhibition [12]: inactive
- inhibition [13]: inactive
- inhibition [14]: inactive
- inhibition [15]: inactive
- inhibition [16]: inactive
- inhibition [17]: inactive
- inhibition [18]: inactive
- inhibition [19]: inactive
- inhibition [20]: inactive
- inhibition [21]: inactive
- inhibition [22]: inactive
- inhibition [23]: inactive
- inhibition [24]: inactive
- inhibition [25]: inactive
- inhibition [26]: inactive

Compound: CCOP(=O)(OCC)[C@H]1C[C@H](C(=O)Nc2ccc(C)cc2)ON1C (relative stereo)
- Activity [4]: Non-toxic
- Activity [5]: Non-toxic
- Activity [6]: Non-toxic
- Activity [7]: Non-toxic
- Activity [8]: Non-toxic
- inhibition [9]: inactive
- inhibition [10]: inactive
- inhibition [11]: inactive
- inhibition [12]: inactive
- inhibition [13]: inactive
- inhibition [14]: inactive
- inhibition [15]: inactive
- inhibition [16]: inactive
- inhibition [17]: inactive
- inhibition [18]: inactive
- inhibition [19]: inactive
- inhibition [20]: inactive
- inhibition [21]: inactive
- inhibition [22]: inactive
- inhibition [23]: inactive
- inhibition [24]: inactive
- inhibition [25]: inactive
- inhibition [26]: inactive
